Experimental data from ChEMBL document CHEMBL3272346, “Vinyl ethers of choline and congeners” (1976).
Active and inactive are the calls of the source. The calls are words filed in the database; no cut-off is given here.

Assays:
Cavia porcellus [1] = species on record: Cavia porcellus; assay: Agonist activity at muscarinic acetylcholine receptor in guinea pig ileum assessed as muscle contraction at 2.5 to 10 ng/ml relative to acetylcholine
Cavia porcellus [2] = species on record: Cavia porcellus; assay: […] at muscarinic acetylcholine receptor in guinea pig ileum assessed as muscle contraction in presence of 0.2 mg/l atropine sulfate; assay type: tissue-based
Procedure, shortened: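 Contractions of a guinea pig ileum segment (animals 300-600 g, tissue taken just before the ileocecal valve) were evoked by added drug. Atropine sulfate was present at 0.2 mg/l to test antagonism of the responses.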

Canis familiaris [3] = assay: Increase in blood pressure in atropine sulfate-pretreated anesthetized dog at 0.3 to 0.6 mg/kg relative to acetylcholine; assay type: functional, Canis lupus familiaris; conditions: dose mg/kg 0.3-0.6
Procedure, shortened: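 Dogs were pretreated with atropine sulfate (0.5 mg/kg) and given compounds or acetylcholine at 0.3 and 0.6 mg/kg, rapidly into the right femoral vein in randomized order. Pressor responses were recorded from the left femoral artery by transducer. Relative potencies with 95% confidence intervals were calculated by Finney's method on molar cation amounts.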

Canis familiaris [4] = assay: Decrease in blood pressure in dog at 1 to 4 ug/kg relative to acetylcholine
Canis familiaris [5] = assay: Increase in blood pressure in hexamethonium bromide-pretreated anesthetized dog at 0.3 to 0.6 mg/kg; assay type: functional, organism-based; conditions: Canis lupus familiaris
Procedure, shortened: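 In atropine sulfate-pretreated (0.5 mg/kg) anesthetized dogs, compounds were given intravenously at 0.3 and 0.6 mg/kg. Femoral arterial pressor responses were measured after pretreatment with hexamethonium bromide, 10 mg/kg, given intravenously.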

Canis familiaris [6] = assay: Increase in blood pressure in dog at 0.2 mg/kg; assay type: functional, organism-based; design: dose 0.2 mg/kg; conditions: Canis lupus familiaris
Procedure, shortened: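 Dogs anesthetized with barbital sodium (250 mg/kg) and pretreated with atropine sulfate (0.5 mg/kg). Agents given rapidly into the right femoral vein in randomized order. Left femoral arterial pressure recorded by transducer. Pressor responses were also tested after intravenous hexamethonium bromide pretreatment (10 mg/kg). Potency is relative to acetylcholine, computed on molar cation amounts by Finney's method with 95% confidence intervals.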

Canis familiaris [7] = assay: Increase in blood pressure in atropine sulfate-pretreated anesthetized dog at 2 mg/kg; assay type: functional, organism-based; design: dose 2 mg/kg; conditions: Canis lupus familiaris

| SMILES | fold change (FC) (Cavia porcellus [1]) | Activity (Cavia porcellus [2]) | fold change (FC) (Canis familiaris [3]) | fold change (FC) (Canis familiaris [4]) | Activity (Canis familiaris [5]) | Activity (Canis familiaris [6]) | Activity (Canis familiaris [7]) |
| --- | --- | --- | --- | --- | --- | --- | --- |
| CCOCC[N+](C)(C)C.[I-] | 0.15 | inactive | 0.9 | 1.03 | inactive |  |  |
| C=COCC[N+](C)(C)C.[I-] | 0.09 | inactive | 1.93 | 1.13 | inactive |  |  |
| CN1C2CCC1CC(OC(=O)C(CO)c1ccccc1)C2 (centres undefined) |  |  |  |  |  | Active |  |
| C=COCC(C)[N+](C)(C)C.[I-] (racemic) | 0.001 | inactive | 3.74 | 0.06 | inactive |  |  |
| C=COC(C)C[N+](C)(C)C.[I-] (racemic) | 0.02 | inactive |  | 0.74 |  |  | inactive |
| CCOCC(C)[N+](C)(C)C.[I-] (racemic) | 0.003 | inactive | 1.13 | 0.08 | inactive |  |  |
| CCOC(C)C[N+](C)(C)C.[I-] (racemic) | 0.03 | inactive |  | 0.64 |  |  | inactive |
